As a reminder, the LD50 is the dose expected to kill half of the subjects tested.

Consider 2 compounds from ChEMBL document CHEMBL3272327, “Hypocholesterolemic activity of 1,3-bis(substituted phenoxy)-2-propanones” (J Med Chem, 1976).

The test system of data set [1] is Rattus norvegicus. Description: Hypocholesterolemic activity in Sprague-Dawley rat assessed as serum cholesterol level at 10 mg/kg/day, po administered via intubation measured on day 10 by Liebermann-Burchard reaction (reference value: 100%). The data set is classed as functional.
Data set [2] relates to Mus musculus. In words: Antifertility activity in CF1 mouse assessed as proportion of reabsorption litter at 50 mg/kg/day, ip (reference value: 100 +/- 25%). The following applies: in vivo. Set-up: route intraperitoneal. The data set is classed as ADME, organism-based.
The test system of data set [3] is Rattus norvegicus. Description: Effect on kidney weight in rat at 10 mg/kg/day administered for 16 days measured 24 hrs after last drug dosage relative to total body weight (reference value: 0.96 +/- 0.08%). The data set is classed as ADME, organism-based. The following applies: in vivo.
The test system of data set [4] is Rattus norvegicus. Description: Effect on testes weight in rat at 10 mg/kg/day administered for 16 days measured 24 hrs after last drug dosage relative to total body weight (reference value: 1.10 +/- 0.17%). The data set is classed as ADME, organism-based, Testis. The following applies: in vivo.
Data set [5] in a line: Solubility of the compound in 1% CMC. The data set is classed as physicochemical.
The subject of data set [6] is Rattus norvegicus. In words: Effect on RNA content in rat liver at 10 mg/kg/day administered for 16 days (reference value: 100 +/- 8%). The following applies: in vivo, 384 h. The data set is classed as ADME, organism-based.
In data set [7] the test system is Rattus norvegicus. Description: Effect on epididymis and vas deferens weight in rat at 10 mg/kg/day administered for 16 days measured 24 hrs after last drug dosage relative to total body weight (reference value: 0.24 +/- 0.07%). The data set is classed as ADME, organism-based. As to conditions: in vivo.
For data set [8], the system named is Rattus norvegicus. In words: Effect on glycogen content in rat liver at 10 mg/kg/day administered for 16 days (reference value: 100 +/- 24%). The data set is classed as ADME, organism-based. As to conditions: in vivo, 384 h.
Data set [9] relates to Rattus norvegicus. Description: Hypocholesterolemic activity in Sprague-Dawley rat assessed as serum cholesterol level at 10 mg/kg/day, po administered via intubation measured on day 4 by Liebermann-Burchard reaction (reference value: 100%). The data set is classed as functional.
Data set [10] has as its system Rattus norvegicus. Description: Uterotrophic activity in ovariectomized Sprague-Dawley rat assessed as uterine weight administered for 3 days (reference value: 100 +/- 27%). The data set is classed as organism-based, Uterus. The following applies: in vivo, 72 h.
Data set [11] concerns Rattus norvegicus. Description: Effect on protein content in rat liver at 10 mg/kg/day administered for 16 days (reference value: 100 +/- 6%). The data set is classed as ADME, organism-based. The following applies: in vivo, 384 h.
The test system of data set [12] is Rattus norvegicus. In words: Effect on DNA content in rat liver at 10 mg/kg/day administered for 16 days (reference value: 100 +/- 25%). The data set is classed as ADME, organism-based. As to conditions: in vivo, 384 h.
The subject of data set [13] is Rattus norvegicus. Description: Effect on heart weight in rat at 10 mg/kg/day administered for 16 days measured 24 hrs after last drug dosage relative to total body weight (reference value: 0.43 +/- 0.10%). The data set is classed as ADME, organism-based. As to conditions: in vivo.
For data set [14], the system named is Rattus norvegicus. Description: Effect on liver weight in rat at 10 mg/kg/day administered for 16 days measured 24 hrs after last drug dosage relative to total body weight (reference value: 4.54 +/- 0.29%). The data set is classed as ADME, organism-based. The following applies: in vivo.
In data set [15] the test system is Rattus norvegicus. In words: Effect on vesicular gland weight in rat at 10 mg/kg/day administered for 16 days measured 24 hrs after last drug dosage relative to total body weight (reference value: 0.11 +/- 0.04%). The data set is classed as ADME, organism-based. As to conditions: in vivo.
Data set [16] in a line: Toxicity in ip dosed CF1 mouse assessed as animal death. The data set is classed as organism-based. The following applies: in vivo. The method in brief: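 Male CF1 mice given active propanones ip over 10 mg to 6 g/kg where solubility allowed; deaths recorded to estimate LD50.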
The test system of data set [17] is Rattus norvegicus. Description: Effect on lipid content in rat liver at 10 mg/kg/day administered for 16 days (reference value: 100 +/- 16%). The data set is classed as ADME, organism-based. The following applies: in vivo, 384 h.
For data set [18], the system named is Mus musculus. In words: Antifertility activity in CF1 mouse assessed as proportion of pregnant animals at 50 mg/kg/day, ip (reference value: 100%). The data set is classed as ADME, organism-based. The arrangement: route intraperitoneal. As to conditions: in vivo.
For data set [19], the system named is Mus musculus. In words: Antifertility activity in CF1 mouse assessed as proportion of fetus per litter at 50 mg/kg/day, ip (reference value: 100 +/- 25%). The data set is classed as ADME, organism-based. Set-up: route intraperitoneal. The following applies: in vivo.
Data set [20] has as its system Rattus norvegicus. Description: Hypocholesterolemic activity in rat assessed as serum triglyceride level at 10 mg/kg/day administered for 8 days (reference value: 100 +/- 15%). The data set is classed as functional. The method in brief:
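Male Sprague-Dawley rats dosed orally at 10 mg/kg/day in 1% CMC. Serum triglycerides were measured with a stat pack kit after 8 days of dosing. Expressed as percent of vehicle control, N = 8; Student's t test.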

Data set [21] relates to Rattus norvegicus. Description: Hypocholesterolemic activity in Sprague-Dawley rat assessed as serum cholesterol level at 10 mg/kg/day, po administered via intubation measured on day 16 by Liebermann-Burchard reaction (reference value: 100%). The data set is classed as functional.
For data set [22], the species on record is Mus musculus. In words: Antifertility activity in CF1 mouse assessed as proportion of reabsorption litter at 10 ug (reference value: 100 +/- 25%). The data set is classed as ADME, organism-based. As to conditions: in vivo.
Data set [23] is filed under the species Mus musculus. In words: Antifertility activity in CF1 mouse assessed as proportion of pregnant animals at 10 ug (reference value: 100%). The data set is classed as ADME, organism-based. As to conditions: in vivo.
Data set [24] is filed under the species Mus musculus. Description: Antifertility activity in CF1 mouse assessed as proportion of fetus per litter at 10 ug (reference value: 100 +/- 25%). The following applies: in vivo. The data set is classed as ADME, organism-based.

With `O=C(COc1ccc(Cl)cc1)COc1ccc(Cl)cc1`, the Activity in the data set on Rattus norvegicus [1] is recorded as 64%; in the data set on Mus musculus [2] it was 30%; with Rattus norvegicus [3], 0.86%; in the data set on Rattus norvegicus [4] it was 1.23%; with Rattus norvegicus [6], 99%; in the data set on Rattus norvegicus [7] it was 0.26%. For the same compound, the Activity with Rattus norvegicus [8] came out at 105%; with Rattus norvegicus [9] it was 81%; in the data set with Rattus norvegicus [10], 48%; with Rattus norvegicus [11], 91%; with Rattus norvegicus [12] it was 78%; in the data set with Rattus norvegicus [13], 0.39%. Besides, the Activity in the data set on Rattus norvegicus [14] is 4.51%; with Rattus norvegicus [15] it was 0.14%; in the data set on Rattus norvegicus [17], 101%; with Mus musculus [18] it was 100%; in the data set with Mus musculus [19] it was 84%; with Rattus norvegicus [20] it was 108%. Moreover, in the data set with Rattus norvegicus [21], the Activity was 62%. Also, the solubility entry in [5] was “Insoluble”. Besides, the LD50 in data set [16] is more than 2000 mg/kg.

With `CC/C(=C(/CC)c1ccc(O)cc1)c1ccc(O)cc1` [DIETHYLSTILBESTROL], the Activity in the data set filed under Mus musculus [22], in the data set filed under Mus musculus [23] and in the data set filed under Mus musculus [24] was 0% throughout.
